We go through 2 molecules from ChEMBL document CHEMBL5150021, “Identification of 5-(Aryl/Heteroaryl)amino-4-quinolones as Potent Membrane-Disrupting Agents to Combat Antibiotic-Resistant Gram-Positive Bacteria” (J Med Chem, 2022).

One data set deals with Erythrocyte. Kind of data set: Hemolytic activity in sheep erythrocytes at 32 ug/ml incubated for 1 hr. Format: toxicity, cell-based, Ovis aries. Conditions: dose 32 µg/ml. The essentials:
(§1)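 4% sheep erythrocytes mixed 1:1 with twofold serial compound dilutions in PBS, incubated stationary 1 h at 37 °C, then centrifuged at 500g for 5 min. Supernatant A540 is measured and percent hemolysis is calculated relative to DMSO vehicle (0%) and Triton X-100 (100%). Triplicate, mean ± SD.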

Data set [1] concerns Vero. As to the kind of experiment: Cytotoxicity against African green monkey Vero cells assessed as increase in LDH release at 30 uM incubated for 24 hrs relative to control. Type of data set: toxicity, cell-based. Particulars: chlorocebus sabaeus. The essentials:
(§2)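 Confluent Vero cells (maintained in RPMI 1640 + 10% FBS, 37 °C, 5% CO2) exposed to compound at 0.47–30 μM (twofold dilutions) in serum-free medium for 24 h at 37 °C. LDH in supernatant is measured colorimetrically at 490 nm and expressed as percent of 2% detergent positive control.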

The subject of data set [2] is Staphylococcus aureus. As to the kind of experiment: Antibacterial activity against methicillin-resistant Staphylococcus aureus NRS71 assessed as inhibition of bacterial growth incubated for 24 hrs by CLSI based method. Type of data set: functional. Put shortly: (§3)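 Broth microdilution per CLSI. Equal volume of twofold serial compound dilutions added. Incubated stationary at 37 °C for 24 h. MIC taken as lowest concentration giving complete inhibition of visible growth. Oxacillin control for Gram-positives, ceftriaxone for Gram-negatives.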

Data set [3] relates to Staphylococcus aureus. Kind of data set: Antibacterial activity against methicillin resistant Staphylococcus aureus FPR3757 assessed as inhibition of bacterial growth incubated for 24 hrs by CLSI based method. Type of data set: functional. Conditions: read-out: MIC100. The essentials: (§4)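 It was mixed 1:1 with twofold serial compound dilutions and incubated stationary at 37 °C for 24 h. MIC was the lowest concentration giving complete inhibition of observable growth, with an oxacillin control.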

A short description of data set [4]: Volume of distribution in CD-1 mouse at 0.5 mg/kg, iv administered as single dose and measured for 24 hrs by LC-MS/MS analysis. Format: ADME, organism-based. Particulars: in vivo. Put shortly: (§5)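 Six-week-old female CD-1 mice (n = 3 per route). Dosing: single 0.5 mg/kg i.v. in 5% DMA/95% (4% Cremophor EL), or 10 mg/kg oral gavage in 5% DMA/60% PEG 300/35% D5W. Tail-vein blood is collected to 24 h into K2EDTA, and plasma is analysed by LC-MS/MS. Parameters come from noncompartmental analysis.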

For data set [5], the system named is Staphylococcus aureus. As to the kind of experiment: Antibacterial activity against methicillin-resistant Staphylococcus aureus N315 assessed as inhibition of bacterial growth incubated for 24 hrs by CLSI based method. Format: functional. Put shortly: as §3
In data set [6] the test system is Staphylococcus epidermidis. As to the kind of experiment: Antibacterial activity against Staphylococcus epidermidis NIF104003 assessed as inhibition of bacterial growth incubated for 24 hrs by CLSI based method. Format: functional. The essentials: as §3
A short description of data set [7]: Oral bioavailability in CD-1 mouse at 10 mg/kg administered as single dose and measured for 24 hrs by LC-MS/MS analysis. Format: ADME, organism-based. Particulars: in vivo. Put shortly: as §5
The test system of data set [8] is Enterococcus faecium. As to the kind of experiment: Antibacterial activity against Enterococcus faecium DHMC #1 assessed as inhibition of bacterial growth incubated for 24 hrs by CLSI based method. Type of data set: functional. Put shortly: as §3
Data set [9] relates to Cell membrane. Kind of data set: Induction of cell membrane damage in Staphylococcus aureus USA300 assessed as bulging of the septum at 1 times MIC measured after 1 hrs by TEM analysis. The essentials: (§6)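 Fixed in glutaraldehyde/paraformaldehyde in cacodylate pH 7.4, post-fixed with osmium tetroxide, stained with uranyl acetate, resin-embedded, thin-sectioned and imaged by TEM.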

The test system of data set [10] is Cell membrane. As to the kind of experiment: Induction of cell membrane damage in Staphylococcus aureus USA300 assessed as membrane wrinkling at 1 times MIC measured after 1 hrs by TEM analysis. The essentials:
as §6

Data set [11] in a line: Cmax in CD-1 mouse at 10 mg/kg, po administered as single dose and measured for 24 hrs by LC-MS/MS analysis. Type of data set: ADME, organism-based. Details: time 24 hrs, dose 10 mg/kg, route po. Particulars: in vivo.
A short description of data set [12]: Protein binding in human plasma at […] incubated for 4 hrs under shaking condition by LC-MS/MS based equilibrium dialysis method. Type of data set: ADME, cell-free. Put shortly: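 Rapid equilibrium dialysis (8k MWCO). Compound is spiked into human plasma at 10 μg/mL and dialysed against DPBS pH 7.4 with shaking for 4 h at 37 °C. Matrices are matched, proteins precipitated with methanol containing internal standard, and both chambers quantified by LC-MS/MS against a calibration curve. Percent free and bound are calculated from chamber concentrations.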

Data set [13] has as its system Staphylococcus aureus. As to the kind of experiment: Antibacterial activity against methicillin-resistant Staphylococcus aureus MW2 assessed as inhibition of bacterial growth incubated for 24 hrs by CLSI based method. Type of data set: functional. Put shortly:
as §3

Another data set has as its system Candida albicans. Kind of data set: Antifungal activity against Candida albicans SC5314 assessed as inhibition of bacterial growth incubated for 24 hrs by CLSI based method. Format: functional. The essentials: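 Broth microdilution per CLSI. It is mixed 1:1 with twofold serial compound dilutions and incubated stationary at 35 °C for 24 h. MIC is read as the lowest concentration with no observable growth.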

Data set [14] is described as follows: Half life in CD-1 mouse at 0.5 mg/kg, iv administered as single dose and measured for 24 hrs by LC-MS/MS analysis. Format: ADME, organism-based. Conditions: in vivo. Put shortly: as §5
Data set [15] concerns Staphylococcus aureus. Kind of data set: Antibacterial activity against community-associated methicillin-resistant Staphylococcus aureus USA300 FPR3757 assessed as inhibition of bacterial growth incubated for 24 hrs by CLSI based method. Format: functional. Put shortly: as §4
A short description of data set [16]: AUC (0 to 24 hrs) in CD-1 mouse at 10 mg/kg, po administered as single dose and measured for 24 hrs by LC-MS/MS analysis. Type of data set: ADME, organism-based. Details: time 24 hrs, dose 10 mg/kg, route po. Particulars: in vivo.
Data set [17] in a line: Kinetic aqueous solubility of the compound in DPBS at pH 7.4 at 100 ug/ml measured after 6 hrs by LC-MS/MS analysis. Particulars: buffer, pH 7.4, 6 h, dose 100 µg/ml. Type of data set: physicochemical.
For another data set, the system named is Klebsiella pneumoniae. Kind of data set: Antibacterial activity against Klebsiella pneumoniae 7117 assessed as inhibition of bacterial growth incubated for 24 hrs by CLSI based method. Type of data set: functional. The essentials:
as §3

Data set [18] is described as follows: Cytotoxicity against sheep erythrocytes assessed as reduction in cell viability. Type of data set: toxicity, cell-based, Ovis aries, Erythrocyte. Put shortly:
as §1

Data set [19] relates to Staphylococcus epidermidis. Kind of data set: Antibacterial activity against Staphylococcus epidermidis NIF104008 assessed as inhibition of bacterial growth incubated for 24 hrs by CLSI based method. Format: functional. The essentials:
as §3

The subject of data set [20] is Vero. As to the kind of experiment: Cytotoxicity against African green monkey Vero cells assessed as increase in LDH release at 0.47 to 30 uM incubated for 24 hrs. Type of data set: toxicity, cell-based. Conditions: chlorocebus sabaeus, dose 0.47-30 µM. Put shortly: as §2
In data set [21] the test system is Cell membrane. Kind of data set: Induction of cell membrane damage in Staphylococcus aureus USA300 assessed as cross-wall-septum formation with reduced splitting at 1 times MIC measured after 10 mins by TEM analysis. Type of data set: subcellular.
For data set [22], the system named is Cell membrane. Kind of data set: Induction of cell membrane damage in Staphylococcus aureus USA300 assessed as mesosome-like membrane inclusions at 1 times MIC measured after 1 hrs by TEM analysis. Put shortly: as §6
The test system of data set [23] is Enterococcus faecalis. As to the kind of experiment: Antibacterial activity against Enterococcus faecalis ATCC700802 assessed as inhibition of bacterial growth incubated for 24 hrs by CLSI based method. Format: functional. Put shortly:
as §3

The subject of data set [24] is Staphylococcus aureus. As to the kind of experiment: Antibacterial activity against methicillin resistant Staphylococcus aureus FPR3757 assessed as inhibition of bacterial growth incubated for 24 hrs in presence of 10% mouse serum by CLSI based method. Format: functional. The essentials:
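CLSI broth microdilution against MRSA FPR3757 (USA300) in Mueller–Hinton broth supplemented with 10% serum (fetal bovine or mouse). Inoculum 10⁶ CFU/mL with twofold serial compound dilutions, stationary incubation at 37 °C for 24 h. MIC read as lowest concentration with complete inhibition of visible growth.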

In data set [25] the test system is Staphylococcus aureus. As to the kind of experiment: microbe, parasite or virus in culture. Particulars: USA300 FPR3757, 24 h.
In a further data set the test system is Enterobacter cloacae. Kind of data set: Antibacterial activity against Enterobacter cloacae ND-21 assessed as inhibition of bacterial growth incubated for 24 hrs by CLSI based method. Format: functional. The essentials:
as §3

Data set [26] concerns Enterococcus faecalis. Kind of data set: Antibacterial activity against Enterococcus faecalis DHMC #1 assessed as inhibition of bacterial growth incubated for 24 hrs by CLSI based method. Type of data set: functional. Put shortly: as §3
In a further data set the test system is Escherichia coli. Kind of data set: Antibacterial activity against Escherichia coli DHMC-1 assessed as inhibition of bacterial growth incubated for 24 hrs by CLSI based method. Type of data set: functional. The essentials:
as §3

For data set [27], the system named is Staphylococcus aureus. As to the kind of experiment: Antibacterial activity against methicillin-resistant Staphylococcus aureus COL assessed as inhibition of bacterial growth incubated for 24 hrs by CLSI based method. Format: functional. The essentials: as §3
Data set [28] is described as follows: AUC (0 to 24 hrs) in CD-1 mouse at 0.5 mg/kg, iv administered as single dose and measured for 24 hrs by LC-MS/MS analysis. Format: ADME, organism-based. Details: time 24 hrs, dose 0.5 mg/kg, route iv. Conditions: in vivo. The essentials: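 Six-week-old female CD-1 mice (20–25 g; n = 3) received one intravenous injection at 0.5 mg/kg in 5% DMA:95% (4% Cremophor EL). […] Plasma was stored at −80 °C and quantified by LC-MS/MS. AUC came from noncompartmental analysis, reported as mean ± SD.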

Data set [29] deals with Enterococcus faecium. As to the kind of experiment: Antibacterial activity against Enterococcus faecium ATCC19579 assessed as inhibition of bacterial growth incubated for 24 hrs by CLSI based method. Format: functional. Put shortly:
as §3

Data set [30] has as its system Staphylococcus aureus. Kind of data set: Antibacterial activity against methicillin resistant Staphylococcus aureus assessed as inhibition of bacterial growth incubated for 15 hrs by CLSI based broth microdilution method. Type of data set: functional.

Structures are written as SMILES. Values after ≈ are worked out from the molar mass of the structure shown. Active and inactive are the calls of the source. The calls are words filed in the database; no cut-off is given here.

On to `O=c1cc(C(F)(F)F)[nH]c2cc(C(F)(F)F)cc(Nc3ccc(C(F)(F)F)cn3)c12`, for which the Activity result with Erythrocyte is on record as “Non-Toxic”; with Vero [1] it was 20%; with Vero [20], “Non-Toxic”. Further, the MIC with Staphylococcus aureus [2] is less than 0.06 µg/mL; in the data set with Staphylococcus aureus [3], less than 0.0625 µg/mL; with Staphylococcus aureus [5], less than 0.06 µg/mL; in [6], less than 0.06 µg/mL; in the data set with Enterococcus faecium [8], 2 µg/mL (≈ 4.53 µM); in the data set with Staphylococcus aureus [13] it was less than 0.06 µg/mL. Further, the MIC in the data set on Candida albicans was 256 µg/mL (≈ 580 µM); in the data set on Staphylococcus aureus [15], 0.0625 µg/mL (≈ 0.142 µM); with Klebsiella pneumoniae, greater than 128 µg/mL; in data set [19] it was less than 0.06 µg/mL; in the data set on Enterococcus faecalis [23] it was 2 µg/mL (≈ 4.53 µM); in the data set with Staphylococcus aureus [24] it was 4 µg/mL. Also, the MIC in the data set on Enterobacter cloacae was greater than 128 µg/mL; in the data set with Enterococcus faecalis [26], 2 µg/mL (≈ 4.53 µM); with Escherichia coli, greater than 128 µg/mL; in the data set on Staphylococcus aureus [27] it was less than 0.06 µg/mL; in the data set on Enterococcus faecium [29] it was less than 0.06 µg/mL. Besides, the Vd in [4] was determined as 0.322 L/kg. This molecule also yielded a F in [7] of 51.6%. Besides, the outcome in the data set on Cell membrane [9], in the data set with Cell membrane [10], in the data set on Cell membrane [21] and in the data set on Cell membrane [22] was Active. Besides, the maximum concentration (Cmax) in [11] was 3100 ng/mL. In addition, in data set [12], the PPB was found to be 99.7%. This molecule also had a t1/2 in data set [14] of 1.88 h. Further, the values for the AUC in [16] and in [28] were 43300 ng·h/mL and 4200 ng·h/mL, respectively. This molecule displayed a Kinetic_solubility in data set [17] of 2.4 µg/mL. In addition, in data set [18], the CC50 is greater than 32 µg/mL. The MBC against Staphylococcus aureus [25] was found to be 2 µg/mL (≈ 4.53 µM).

Consider `Oc1cc(C(F)(F)F)nc2c(OC(F)(F)F)cccc12`, for which the MIC with Staphylococcus aureus [30] turned out to be 8 µg/mL (≈ 26.9 µM); in the data set with Staphylococcus aureus [3], 5 µg/mL (≈ 16.8 µM).
